Screens (PubChem)
PREPL inh – inhibits the human prolyl oligopeptidase-like enzyme | 320,000 tested, 0.68% active | recombinant PREPL, fluorescence polarization activity-based probe | inhibition, % at 5.96 µM | Q4J6C6; in the data active = inhibition above about 43%
NTR1 ag – NTR1 (human) agonism; P30989; NTR1-U2OS beta-arrestin-GFP spot imaging, agonist mode; activation, % at 20 µM; 330,000 tested, 0.17% active; AID 493036;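 active = activation at or above 40% of the spot to cytoplasm intensity ratio, with at least 20 cells analyzed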
Target sequence (P30989 whole entry, looked up): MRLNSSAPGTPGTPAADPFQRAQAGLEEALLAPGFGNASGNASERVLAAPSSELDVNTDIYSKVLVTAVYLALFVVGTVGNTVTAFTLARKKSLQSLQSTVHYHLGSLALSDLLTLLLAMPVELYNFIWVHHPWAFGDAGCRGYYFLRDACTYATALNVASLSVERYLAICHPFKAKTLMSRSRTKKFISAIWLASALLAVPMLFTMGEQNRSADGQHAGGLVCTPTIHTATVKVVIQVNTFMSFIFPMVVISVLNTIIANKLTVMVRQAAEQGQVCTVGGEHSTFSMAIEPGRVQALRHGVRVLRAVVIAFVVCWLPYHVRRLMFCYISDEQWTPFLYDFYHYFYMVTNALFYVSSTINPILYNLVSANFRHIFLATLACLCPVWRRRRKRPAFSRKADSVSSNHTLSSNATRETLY
MC4R ag barr – agonists of human melanocortin 4 receptor (MC4R) beta-arrestin; P32245; U2OS MC4R beta-arrestin complementation, luminescence; percent of melanotan II response, DMSO zero; activation, % at 8.9 µM; 360,000 tested, 0.98% active; AID 540308;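 active = activation above a per-plate cutoff, the mean activation of sample wells on that plate plus 3 SD, cut at about 8% in these data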
m5-HT2A agonist – activates the mouse 5-HT2A serotonin receptor; P35363; CHO-K1 mHTR2A beta-arrestin complementation, luminescence; percent of 30 µM serotonin response; activation, % at 7.6 µM; 360,000 tested, 0.66% active; AID 624169;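 active = activation above a run cutoff, the mean activation of all tested compounds plus 3 SD, cut at about 14% in these data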
Hep lipid drop – hepatic lipid droplet formation modulation. AML12 mouse hepatocytes, oleate lipid droplets, BODIPY imaging. inhibition, % at 6.5 µM. 240,000 tested, 0.4% active;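 active = lipid droplet intensity inhibited by at least 50%, with more than 500 cells counted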
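Test system: AML12 hepatocytes (mouse); reagent: oleate loading, 100 µM; dosing: one dose, 6.5 µM compound; incubation: overnight exposure; signal: fluorescence imaging, 20x objective, two fields per well; read-out basis: % inhibition of corrected integrated BODIPY droplet signal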
MC4R antagonist – human MC4R antagonism in cAMP assay; P32245; MC4R-expressing cells, MTII-stimulated cAMP, LANCE TR-FRET; inhibition, % at 6.5 µM; 360,000 tested, 0.48% active; AID 540295;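 active = inhibition above its plate's cutoff, the mean of tested wells on that plate plus 3 SD, cut at about 29% in these data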
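material = U2OS cells stably expressing human melanocortin 4 receptor (MC4R) | also added = Melanotan II challenge | dosing = single nominal compound dose of 6.5 µM | detection = TR-FRET with Eu-cAMP and labeled anti-cAMP, 671 nm | replication = singlicate | timing = compound 30 min, challenge 1 h, detection 1 h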
MC4R barr conf – human MC4R beta-arrestin agonism confirmation. shares compounds with MC4R ag barr. U2OS MC4R beta-arrestin recruitment, luminescence; scaled DMSO 0%, Melanotan II 100%. 2,400 tested, 31% active. activation, % at 8.9 µM;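 active = mean activation across replicates above the hit cutoff set in the earlier primary screen, cut at about 8% in these data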
MOR-DOR barr ag – counter-screen for MC4R agonists: agonists of mu-delta opioid heterodimer; shares compounds with MC4R ag barr; U2OS PathHunter beta-arrestin, beta-gal luminescence; percent of deltorphin B response, DMSO zero; activation, % at 9.2 µM; 2,400 tested, 5.8% active; AID 602194;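 active = mean activation across replicates exceeds the hit threshold derived in the earlier primary screen, cut at about 18% in these data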
Numbers stand for hits; i = inactive; nt = no result shown. Only some compounds are listed: those with a hit (about 2.7% of all), similar ones and a draw of the others.

SMILES	PREPL inh	NTR1 ag	MC4R ag barr	m5-HT2A agonist	Hep lipid drop	MC4R antagonist	MC4R barr conf	MOR-DOR barr ag
O=C(CS(=O)(=O)Cc1ccccc1)NCc1ccco1	i	i	i	i	i	i	nt	nt
CCOC(=O)C1CCCN(C(=O)COc2ccc(C(C)(C)C)cc2)CC1 (stereo unspecified)	nt	nt	i	i	nt	i	nt	nt
O=C(COc1ccc(S(=O)(=O)N2CCOCC2)cc1)NC1CC1	i	i	i	i	i	i	nt	nt
COc1cccc(NC(=O)CN(C)C(=O)c2cc3c(s2)CCCCC3)c1	i	i	i	i	nt	i	nt	nt
O=C(CNCc1ccc(F)cc1)Nc1ccc(C(=O)N2CCCCC2)cc1	i	i	i	i	i	i	nt	nt
O=C(COC(=O)c1ccccc1Nc1ccccc1)NCc1ccccc1Cl	i	i	16	i	i	i	10	i
CCOc1ccc(C(=O)Nc2cccc([N+](=O)[O-])c2)cc1Br	i	i	15.3	i	i	i	i	i
N#Cc1cc(-c2ccc(Cl)cc2)cnc1Sc1ccc(F)cc1	i	i	18.5	i	nt	i	i	i
CCOc1ccc(NC(=O)C2CCCN2S(=O)(=O)c2ccc3c(c2)C(C)(C)C(=O)N3C)cc1 (stereo unspecified)	i	i	i	i	i	i	nt	nt
O=C(NC(=S)Nc1ccccc1O)c1ccc(-c2ccc(Cl)cc2)o1	i	i	30	i	nt	i	i	i
c1ccc(CSc2ccc(-c3ccc4c(c3)OCO4)nn2)cc1	i	i	28.6	i	i	i	i	i
O=C(Nc1ccc(OC(F)(F)C(F)F)c(NC(=O)c2cccc(F)c2)c1)c1cccc(F)c1	i	i	21	i	i	i	i	i
CC1(N=Cc2cc(Cl)ccc2O)COP(=O)(NC2CCCC2)OC1 (stereo unspecified)	nt	nt	i	i	nt	i	nt	nt
CCC(C)(C)c1ccc(OCCCC[n+]2cccc(C)c2C)c(C(C)(C)CC)c1	i	i	22.8	i	i	i	21.6	i
O=C(COC(=O)C1(c2cccc(F)c2)CCCC1)NCc1ccc2c(c1)OCO2	i	i	i	i	i	i	nt	nt
CC1CCCCN1C(=O)CSCC(=O)Nc1nc(-c2cccs2)cs1 (stereo unspecified)	i	i	i	i	i	i	nt	nt
COc1ccc(-c2cc(NC=O)c3ncc(-c4cccc(C(F)(F)F)c4)n3c2)c(OC)c1	nt	nt	20	i	nt	i	13	i
Cc1ccccc1N(C(=O)Cc1c[nH]c2ccccc12)C(C(=O)NC1CCCCC1)c1ccco1 (stereo unspecified)	i	i	20.8	i	i	i	i	i
COCCN(C(=O)c1csnn1)C(C(=O)NC1CCCC1)c1ccc(C)cc1 (stereo unspecified)	i	i	i	i	i	i	nt	nt
O=c1cc(-c2ccccc2)oc2ccc3ccccc3c12	nt	nt	10.0	i	nt	i	9.5	i
Cc1csc(NC(=O)CSc2nc3sc(C)c(C)c3c(=O)[nH]2)n1	i	i	i	i	i	i	nt	nt
Cn1c(CNC(=O)c2ccc(Cl)c(Cl)c2)nnc1SCC(=O)Nc1sc2c(c1C#N)CCCC2	i	i	11	i	i	i	11	i
COc1ccc(OCC(=O)Nc2cccc(-c3nc4ccccc4o3)c2)cc1	i	i	18.9	i	i	i	i	i
Cn1c(C(=O)OCC(=O)NCc2cccs2)cc2sccc21	i	i	10	i	nt	i	i	i
Cc1ccc(O)c(-c2cc(-c3cccc(F)c3)n[nH]2)c1	i	i	10.0	i	i	i	i	i
COc1ccc(CNC(=O)COC(=O)Cc2ccc(Br)cc2)cc1	i	i	i	i	nt	i	nt	nt
COc1ccc(Oc2nc(C)nc3c2oc2ccccc23)cc1	i	i	i	i	nt	i	nt	nt
